Results taken from ChEMBL document CHEMBL4052823, “Extra Sugar on Vancomycin: New Analogues for Combating Multidrug-Resistant Staphylococcus aureus and Vancomycin-Resistant Enterococci” (J Med Chem, 2018).
Values after ≈ are worked out from the molar mass of the structure shown.

How the values were obtained:
Format in all cases: functional
[1] = system: Enterococcus faecium; assay: Antibacterial activity against glycopeptide-resistant Enterococcus faecium Efm-HS-08257 vanM after 24 hrs by broth microdilution method; conditions: Efm-HS-08257, 24 h
Method in brief: (§1)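 Broth microdilution in cation-adjusted Mueller-Hinton II broth. DMSO stocks were diluted in broth and twofold serially from 128 to 0.0625 μg/mL or lower. Each well was inoculated with ~10^5 CFU of exponential-phase bacteria and incubated at 37 °C for 24 h. MIC was the lowest concentration giving complete growth inhibition, read per CLSI. Growth controls contained broth plus DMSO.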

[2] = system: Staphylococcus aureus; assay: Antibacterial activity against vancomycin/methicillin-susceptible Staphylococcus aureus Newman […] after 24 hrs by broth microdilution method
Method in brief: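 Broth microdilution in cation-adjusted Mueller-Hinton II broth. […] Each well received ~10^5 CFU of exponential-phase bacteria and was incubated at 37 °C for 24 h. MIC was taken as the lowest concentration giving complete growth inhibition, interpreted per CLSI.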

[3] = system: Enterococcus faecium; assay: Antibacterial activity against glycopeptide-resistant Enterococcus faecium Efm-HS-0847 vanM after 24 hrs by broth microdilution method; conditions: Efm-HS-0847, 24 h; method in brief: as §1
[4] = system: Enterococcus faecium; assay: Antibacterial activity against glycopeptide-resistant Enterococcus faecium Efm-HS-06188 vanA after 24 hrs by broth microdilution method; conditions: Efm-HS-06188, 24 h; method in brief: as §1
[5] = system: Enterococcus faecium; assay: Antibacterial activity against glycopeptide-resistant Enterococcus faecium Efm-HS-0649 vanA after 24 hrs by broth microdilution method; conditions: Efm-HS-0649, 24 h; method in brief: as §1
[6] = system: Staphylococcus aureus; assay: Antibacterial activity against healthcare-associated methicillin-resistant/vancomycin-intermediate Staphylococcus aureus Mu50 after 24 hrs by broth microdilution method; conditions: Mu50, 24 h; method in brief: as §1
[7] = system: Enterococcus faecium; assay: Antibacterial activity against glycopeptide-resistant Enterococcus faecium Efm-HS-vb01 vanB after 24 hrs by broth microdilution method; conditions: Efm-HS-vb01, 24 h; method in brief: as §1

Compound	MIC [1] [µg/mL]	MIC90 [2] [µg/mL]	MIC [3] [µg/mL]	MIC [4] [µg/mL]	MIC [5] [µg/mL]	MIC90 [6] [µg/mL]	MIC [7] [µg/mL]
CN[C@H](CC(C)C)C(=O)N[C@H]1C(=O)N[C@@H](CC(N)=O)C(=O)N[C@H]2C(=O)N[C@H]3C(=O)N[C@H](C(=O)N[C@H](C(=O)O)c4cc(O)c(CNCCO)c(O)c4-c4cc3ccc4O)[C@H](O)c3ccc(c(Cl)c3)Oc3cc2cc(c3O[C@@H]2O[C@H](CO)[C@@H](O)[C@H](O)[C@H]2O[C@H]2C[C@](C)(NCc3ccc(-c4ccc(Cl)cc4)cc3)[C@H](O)[C@H](C)O2)Oc2ccc(cc2Cl)[C@H]1O	2 (≈ 1.16 µM)	0.03 (≈ 0.0174 µM)	4 (≈ 2.32 µM)	1 (≈ 0.58 µM)	2 (≈ 1.16 µM)	0.12 (≈ 0.0696 µM)	≤ 0.06
CCCCCCCCCCNCCN[C@@]1(C)C[C@H](O[C@H]2[C@H](Oc3c4cc5cc3Oc3ccc(cc3Cl)[C@@H](O)[C@@H](NC(=O)[C@@H](CC(C)C)NC)C(=O)N[C@@H](CC(N)=O)C(=O)N[C@H]5C(=O)N[C@H]3C(=O)N[C@H](C(=O)N[C@H](C(=O)O)c5cc(O)c(CNCCO)c(O)c5-c5cc3ccc5O)[C@H](O)c3ccc(c(Cl)c3)O4)O[C@H](CO)[C@@H](O)[C@@H]2O)O[C@@H](C)[C@H]1O	1 (≈ 0.586 µM)	1 (≈ 0.586 µM)	8 (≈ 4.69 µM)	16 (≈ 9.38 µM)	16 (≈ 9.38 µM)	4 (≈ 2.35 µM)	4 (≈ 2.35 µM)
CCCCCCCCCCNCCN[C@@]1(C)C[C@H](O[C@H]2[C@H](Oc3c4cc5cc3Oc3ccc(cc3Cl)[C@@H](O)[C@@H](NC(=O)[C@@H](CC(C)C)NC)C(=O)N[C@@H](CC(N)=O)C(=O)N[C@H]5C(=O)N[C@H]3C(=O)N[C@H](C(=O)N[C@H](C(=O)O)c5cc(O)c(CN[C@H]6C(O)O[C@H](CO)[C@@H](O)[C@@H]6O)c(O)c5-c5cc3ccc5O)[C@H](O)c3ccc(c(Cl)c3)O4)O[C@H](CO)[C@@H](O)[C@@H]2O)O[C@@H](C)[C@H]1O (some centres not stated)	8 (≈ 4.39 µM)	4 (≈ 2.19 µM)	32 (≈ 17.5 µM)	64 (≈ 35.1 µM)	64 (≈ 35.1 µM)	8 (≈ 4.39 µM)	16 (≈ 8.77 µM)
CN[C@H](CC(C)C)C(=O)N[C@H]1C(=O)N[C@@H](CC(N)=O)C(=O)N[C@H]2C(=O)N[C@H]3C(=O)N[C@H](C(=O)N[C@H](C(=O)NCCCN(C)C)c4cc(O)c(C)c(O)c4-c4cc3ccc4O)[C@H](O)c3ccc(c(Cl)c3)Oc3cc2cc(c3O[C@@H]2O[C@H](CO)[C@@H](O)[C@H](O)[C@H]2O[C@H]2C[C@](C)(NCc3ccc(-c4ccc(Cl)cc4)cc3)[C@H](O)[C@H](C)O2)Oc2ccc(cc2Cl)[C@H]1O	0.12 (≈ 0.0686 µM)	1 (≈ 0.572 µM)	1 (≈ 0.572 µM)	1 (≈ 0.572 µM)	0.5 (≈ 0.286 µM)	1 (≈ 0.572 µM)	2 (≈ 1.14 µM)
CN[C@H](CC(C)C)C(=O)N[C@H]1C(=O)N[C@@H](CC(N)=O)C(=O)N[C@H]2C(=O)N[C@H]3C(=O)N[C@H](C(=O)N[C@H](C(=O)O)c4cc(O)c(CNCP(=O)(O)O)c(O)c4-c4cc3ccc4O)[C@H](O)c3ccc(c(Cl)c3)Oc3cc2cc(c3O[C@@H]2O[C@H](CO)[C@@H](O)[C@H](O)[C@H]2O[C@H]2C[C@](C)(NCc3ccc(-c4ccc(Cl)cc4)cc3)[C@H](O)[C@H](C)O2)Oc2ccc(cc2Cl)[C@H]1O	0.12 (≈ 0.0677 µM)	0.5 (≈ 0.282 µM)	2 (≈ 1.13 µM)	4 (≈ 2.26 µM)	2 (≈ 1.13 µM)	0.5 (≈ 0.282 µM)	0.25 (≈ 0.141 µM)
CN[C@H](CC(C)C)C(=O)N[C@H]1C(=O)N[C@@H](CC(N)=O)C(=O)N[C@H]2C(=O)N[C@H]3C(=O)N[C@H](C(=O)N[C@H](C(=O)O)c4cc(O)cc(O)c4-c4cc3ccc4O)[C@H](O[C@H]3C[C@](C)(N)[C@@H](O)[C@H](C)O3)c3ccc(c(Cl)c3)Oc3cc2cc(c3O[C@@H]2O[C@H](CO)[C@@H](O)[C@H](O)[C@H]2O[C@H]2C[C@](C)(NCc3ccc(-c4ccc(Cl)cc4)cc3)[C@@H](O)[C@H](C)O2)Oc2ccc(cc2Cl)[C@H]1O [ORITAVANCIN]	0.5 (≈ 0.279 µM)	0.06 (≈ 0.0335 µM)	1 (≈ 0.558 µM)	0.25 (≈ 0.139 µM)	0.25 (≈ 0.139 µM)	0.06 (≈ 0.0335 µM)	0.25 (≈ 0.139 µM)
CN[C@H](CC(C)C)C(=O)N[C@H]1C(=O)N[C@@H](CC(N)=O)C(=O)N[C@H]2C(=O)N[C@H]3C(=O)N[C@H](C(=O)N[C@H](C(=O)O)c4cc(O)c(CNCCO[C@H]5O[C@H](CO)[C@@H](O)[C@H](O)[C@@H]5O)c(O)c4-c4cc3ccc4O)[C@H](O)c3ccc(c(Cl)c3)Oc3cc2cc(c3O[C@@H]2O[C@H](CO)[C@@H](O)[C@H](O)[C@H]2O[C@H]2C[C@](C)(NCc3ccc(-c4ccc(Cl)cc4)cc3)[C@H](O)[C@H](C)O2)Oc2ccc(cc2Cl)[C@H]1O	0.12 (≈ 0.0637 µM)	2 (≈ 1.06 µM)	2 (≈ 1.06 µM)	1 (≈ 0.53 µM)	0.5 (≈ 0.265 µM)	4 (≈ 2.12 µM)	2 (≈ 1.06 µM)
CCCCCCCCCCNCCN[C@@]1(C)C[C@H](O[C@H]2[C@H](Oc3c4cc5cc3Oc3ccc(cc3Cl)[C@@H](O)[C@@H](NC(=O)[C@@H](CC(C)C)NC)C(=O)N[C@@H](CC(N)=O)C(=O)N[C@H]5C(=O)N[C@H]3C(=O)N[C@H](C(=O)N[C@H](C(=O)O)c5cc(O)c(CN[C@@H]6C(O)O[C@H](CO)[C@@H](O)[C@@H]6O)c(O)c5-c5cc3ccc5O)[C@H](O)c3ccc(c(Cl)c3)O4)O[C@H](CO)[C@@H](O)[C@@H]2O)O[C@@H](C)[C@H]1O (some centres not stated)	8 (≈ 4.39 µM)	8 (≈ 4.39 µM)	32 (≈ 17.5 µM)	64 (≈ 35.1 µM)	64 (≈ 35.1 µM)	32 (≈ 17.5 µM)	16 (≈ 8.77 µM)
CCCCCCCCCCNCCN[C@@]1(C)C[C@H](O[C@H]2[C@H](Oc3c4cc5cc3Oc3ccc(cc3Cl)[C@@H](O)[C@@H](NC(=O)[C@@H](CC(C)C)NC)C(=O)N[C@@H](CC(N)=O)C(=O)N[C@H]5C(=O)N[C@H]3C(=O)N[C@H](C(=O)N[C@H](C(=O)O)c5cc(O)c(CN[C@H]6C(O)O[C@H](CO)[C@H](O)[C@@H]6O)c(O)c5-c5cc3ccc5O)[C@H](O)c3ccc(c(Cl)c3)O4)O[C@H](CO)[C@@H](O)[C@@H]2O)O[C@@H](C)[C@H]1O (some centres not stated)	8 (≈ 4.39 µM)	0.12 (≈ 0.0658 µM)	8 (≈ 4.39 µM)	8 (≈ 4.39 µM)	16 (≈ 8.77 µM)	0.5 (≈ 0.274 µM)	1 (≈ 0.548 µM)
CN[C@H](CC(C)C)C(=O)N[C@H]1C(=O)N[C@@H](CC(N)=O)C(=O)N[C@H]2C(=O)N[C@H]3C(=O)N[C@H](C(=O)N[C@H](C(=O)O)c4cc(O)c(CNCCCNC(=O)[C@H](O)[C@@H](O)[C@H](O)[C@H](O)CO)c(O)c4-c4cc3ccc4O)[C@H](O)c3ccc(c(Cl)c3)Oc3cc2cc(c3O[C@@H]2O[C@H](CO)[C@@H](O)[C@H](O)[C@H]2O[C@H]2C[C@](C)(NCc3ccc(-c4ccc(Cl)cc4)cc3)[C@H](O)[C@H](C)O2)Oc2ccc(cc2Cl)[C@H]1O	8 (≈ 4.18 µM)	0.06 (≈ 0.0313 µM)	16 (≈ 8.36 µM)	1 (≈ 0.522 µM)	4 (≈ 2.09 µM)	0.12 (≈ 0.0627 µM)	1 (≈ 0.522 µM)
CN[C@H](CC(C)C)C(=O)N[C@H]1C(=O)N[C@@H](CC(N)=O)C(=O)N[C@H]2C(=O)N[C@H]3C(=O)N[C@H](C(=O)N[C@H](C(=O)NCCCN(C)C)c4cc(O)c(CNCCCNC(=O)[C@H](O)[C@@H](O)[C@H](O)[C@H](O)CO)c(O)c4-c4cc3ccc4O)[C@H](O)c3ccc(c(Cl)c3)Oc3cc2cc(c3O[C@@H]2O[C@H](CO)[C@@H](O)[C@H](O)[C@H]2O[C@H]2C[C@](C)(NCc3ccc(-c4ccc(Cl)cc4)cc3)[C@H](O)[C@H](C)O2)Oc2ccc(cc2Cl)[C@H]1O	1 (≈ 0.5 µM)	1 (≈ 0.5 µM)	2 (≈ 1 µM)	2 (≈ 1 µM)	1 (≈ 0.5 µM)	2 (≈ 1 µM)	8 (≈ 4 µM)
